Experimental data of several laboratories.
KCNH2: Voltage-gated inwardly rectifying potassium channel KCNH2 (KCNH2, Homo sapiens, UniProt Q12809)
Antigen peptide transporter 1/Antigen peptide transporter 2: Antigen peptide transporter 1/Antigen peptide transporter 2 (Homo sapiens, UniProt Q03518+Q03519)
PDE4D: 3',5'-cyclic-AMP phosphodiesterase 4D (PDE4D, Homo sapiens, UniProt Q08499)
CDK7 with cyclin H: Cyclin-dependent kinase 7, with cyclin H (CDK7, Homo sapiens, UniProt P50613)
TEAD4: Transcriptional enhancer factor TEF-3 (TEAD4, Homo sapiens, UniProt Q15561)

C[C@H]1COCCN1c1nc(NCc2cccnc2C(F)(F)F)c2cccnc2n1
IC50 (KCNH2; ion current, inhibitor): > 33300 nM

O=c1c2ccccc2[nH]c(=S)n1-c1ccccc1
IC50 (Prothrombin (F2, Homo sapiens, UniProt P00734); enzyme activity, inhibitor): 92400 nM

CC(C)C[C@H](NC(=O)[C@H](CCC(=O)O)NC(=O)[C@@H](NC(=O)[C@H](CO)NC(=O)[C@H](CCCCN)NC(=O)[C@H](CCC(N)=O)NC(=O)[C@H](Cc1ccc(O)cc1)NC(=O)[C@H](C)NC(=O)[C@@H](N)CCCNC(=N)N)[C@@H](C)O)C(=O)O
IC50 (Antigen peptide transporter 1/Antigen peptide transporter 2; ligand displacement): 400 nM

COc1cc(C(=O)NS(=O)(=O)c2ccccc2C)ccc1Cc1cn(C)c2ccc(NC(=O)OC3CCCC3)cc12
IC50 (PDE4D; enzyme activity, inhibitor, radiometric): 5380 nM

CC(C)c1cccc(=O)c(O)c1
IC50 (eno (Escherichia coli, UniProt P0A6P9); enzyme activity, inhibitor, absorbance): 8000 to 11000 nM

CN1[C@@H](CC(=O)c2ccccc2)CCC[C@H]1C[C@H](O)c1ccccc1
IC50 (KCNH2; ligand displacement; HEK293; 1 h, pH 7.4, cell membranes): 1500 nM

O=c1cc(-c2ccccc2)oc2c1ccc1occc12
IC50 (CDK7 with cyclin H; enzyme activity, inhibitor, ADP detection): 4800 nM

CC(C)C[C@H](NC(=O)[C@H](CCC(=O)O)NC(=O)[C@@H](NC(=O)[C@H](CO)NC(=O)[C@H](CCCCN)NC(=O)[C@H](CCC(N)=O)NC(=O)[C@H](Cc1ccc(O)cc1)NC(=O)[C@@H](N)CCCNC(=N)N)[C@@H](C)O)C(=O)O
IC50 (Antigen peptide transporter 1/Antigen peptide transporter 2; ligand displacement): 100000 nM

COc1c(-c2ccc3c(c2)OCO3)oc2c(ccc3occc32)c1=O
IC50 (CDK7 with cyclin H; enzyme activity, inhibitor, ADP detection): > 50000 nM

CC(NC(C)(C)C)C(=O)c1cccc(Cl)c1 (centres unmarked)
IC50 (Sodium-dependent dopamine transporter (Slc6a3, Rattus norvegicus, UniProt P23977); transporter uptake, inhibitor, radiometric): 305 nM

CC[C@H](C)[C@H](NC(=O)[C@@H](NC(=O)[C@H](CC(N)=O)NC(=O)[C@H](CCCCN)NC(=O)[C@@H]1CCCN1C(=O)[C@H](CC(N)=O)NC(=O)[C@H](CCSC)NC(=O)[C@@H](NC(=O)[C@H](C)NC(=O)[C@H](CC(N)=O)NC(=O)[C@H](Cc1ccccc1)NC(=O)[C@H](CC(C)C)NC(=O)[C@H](C)NC(=O)[C@H](CCC(=O)O)NC(=O)[C@H](CC(C)C)NC(=O)[C@H](CC(=O)O)NC(=O)[C@@H](NC(=O)[C@H](CCC(=O)O)NC(=O)[C@H](CO)NC(C)=O)[C@@H](C)O)C(C)C)[C@@H](C)O)C(=O)N[C@H](C(=O)N1CCC[C@H]1C(=O)N1CCC[C@H]1C(=O)N[C@@H](CO)C(=O)N[C@H](C(=O)N1CCC[C@H]1C(=O)N[C@@H](CCSC)C(=O)N[C@@H](CCCNC(=N)N)C(=O)N[C@@H](CC(C)C)C(=O)N[C@@H](CCCNC(=N)N)C(=O)N[C@@H](CCCCN)C(=O)N[C@@H](CC(C)C)C(=O)N1CCC[C@H]1C(=O)N[C@@H](CC(=O)O)C(=O)N[C@@H](CO)C(=O)N[C@@H](Cc1ccccc1)C(=O)N[C@@H](Cc1ccccc1)C(=O)N[C@H](C(=O)N1CCC[C@H]1C(=O)N1CCC[C@H]1C(N)=O)[C@@H](C)O)C(C)C)C(C)C
IC50 (TEAD4; protein-protein interaction, inhibitor, TR-FRET): 64 nM

CC(C)[C@H](NC(=O)[C@H](C)N)C(=O)N[C@@H](C)C(=O)N[C@@H](C)C(=O)N[C@@H](C)C(=O)N[C@@H](C)C(=O)N[C@@H](C)C(=O)N[C@@H](C)C(=O)N[C@@H](C)C(=O)N[C@@H](CCCCN)C(=O)O
IC50 (Antigen peptide transporter 1/Antigen peptide transporter 2; ligand displacement): 9400 nM

CCCCOc1ccc(C(=O)CCN2CCCCC2)cc1
IC50 (PDE4D; enzyme activity, inhibitor, radiometric): 11300 nM

CC(C)C[C@H](NC(=O)[C@H](C)NC(=O)[C@H](C)NC(=O)[C@H](C)NC(=O)[C@H](C)NC(=O)[C@H](C)NC(=O)[C@H](C)NC(=O)[C@H](CCCNC(=N)N)NC(=O)[C@H](C)N)C(=O)O
IC50 (Antigen peptide transporter 1/Antigen peptide transporter 2; ligand displacement): 900 nM

CCCCCCCCCCCCCC(=O)O[C@@H]1[C@@H](C)[C@@]2(O)[C@@H](C=C(CO)C[C@]3(O)C(=O)C(C)=C[C@@H]23)[C@@H]2C(C)(C)[C@]12OC(C)=O
IC50 (Proteinase-activated receptor 2 (F2RL1, Homo sapiens, UniProt P55085); calcium signal, antagonist): 5.89 nM

CC[C@H](C)[C@H](NC(=O)[C@H](CCCNC(=N)N)NC(=O)CN)C(=O)N[C@@H](CC(=O)O)C(=O)N[C@@H](CCCCN)C(=O)N1CCC[C@H]1C(=O)N[C@H](C(=O)N[C@@H](CC(C)C)C(=O)N[C@@H](C)C(=O)O)[C@@H](C)CC
IC50 (Antigen peptide transporter 1/Antigen peptide transporter 2; ligand displacement): 5400 nM

CCc1c(C)nc(-c2ccc(Cl)s2)nc1Nc1ccc(CC(=O)O)cc1
IC50 (3',5'-cyclic-AMP phosphodiesterase 4D (PDE4D, Homo sapiens, UniProt Q08499, S190D/S715A/S717A); enzyme activity, inhibitor, fluorescence): 1570 nM

CN1[C@@H](CCc2ccccc2)CCC[C@H]1CCc1ccccc1
IC50 (KCNH2; ligand displacement; HEK293; 1 h, pH 7.4, cell membranes): 238 nM

CSCC[C@H](NC(=O)[C@H](CCCNC(=N)N)NC(=O)[C@H](CCSC)NC(=O)[C@@H]1CCCN1C(=O)[C@H](CC(C)C)NC(=O)[C@H](CO)NC(=O)[C@H](C)NC(=O)[C@@H]1CCCN1C(=O)[C@@H](NC(=O)[C@H](CC(N)=O)NC(=O)[C@H](CO)NC(=O)[C@H](CO)NC(=O)[C@H](CCCCN)NC(=O)[C@@H]1CCCN1C(=O)[C@H](CC(N)=O)NC(=O)[C@H](CCSC)NC(=O)[C@@H](NC(=O)[C@H](CO)NC(=O)[C@H](CC(N)=O)NC(=O)[C@H](Cc1ccccc1)NC(=O)[C@H](CC(C)C)NC(=O)[C@H](CC(C)C)NC(=O)[C@H](CCC(=O)O)NC(=O)[C@H](CC(C)C)NC(=O)[C@H](CC(=O)O)NC(=O)[C@@H](NC(=O)[C@H](CCC(N)=O)NC(=O)[C@H](CO)NC(C)=O)[C@@H](C)O)C(C)C)C(C)C)C(=O)N[C@@H](CCCNC(=N)N)C(=O)N[C@@H](CC(N)=O)C(=O)N[C@@H](CC(C)C)C(=O)N1CCC[C@H]1C(=O)N[C@@H](CC(=O)O)C(=O)N[C@@H](CO)C(=O)N[C@@H](Cc1ccccc1)C(=O)N[C@@H](Cc1ccccc1)C(=O)N[C@@H](CCCCN)C(=O)N1CCC[C@H]1C(=O)N1CCC[C@H]1C(N)=O
IC50 (TEAD4; protein-protein interaction, inhibitor, TR-FRET): 65 nM

CC[C@H](C)[C@H](NC(=O)[C@H](CCCNC(=N)N)NC(=O)CN)C(=O)N[C@@H](CC(=O)O)C(=O)N[C@@H](CCCCN)C(=O)N1CCC[C@H]1C(=O)N[C@H](C(=O)N[C@@H](CC(C)C)C(=O)N[C@@H](CCCCN)C(=O)O)[C@@H](C)CC
IC50 (Antigen peptide transporter 1/Antigen peptide transporter 2; ligand displacement): 2700 nM
